Most compounds without a hit are left out; they make up all but 1.4% or so of the library.
Diaph act CS – activates diaphorase or chemically reduces, flagging diaphorase assay artifacts; 190,000 tested, 0.005% active; Diaphorase/resazurin coupled assay, resorufin fluorescence, 16 min; active compounds read high; 1 = vehicle wells, 0 = NADH-free wells; activation factor at 20 µM;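 active means diaphorase activity raised at least twofold by the compound at 20 µM; inactive means activation factor below 2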
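Assay system: Purified diaphorase enzyme from Clostridium kluyveri | Amount: Enzyme 0.07 U/mL final | Dosing: Compound 20 µM once, DMSO 1% | Timing: 16 min reaction at room temperature | Detection: Fluorescence, excitation 544 nm and emission 590 nm | Evaluation: Higher resorufin formation from activation or reduction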
PMI activator – increases human mannose-6-phosphate isomerase activity. P34949. purified human PMI, coupled resazurin fluorescence, 20 min; active compounds read high; 1 = vehicle control, 0 substrate-free wells. activation factor at 20 µM. 190,000 tested, 0.005% active. AID 1214;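 active means activation factor of 2 or more at 20 µM, relative to plate controls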
Target sequence (P34949 whole entry, looked up): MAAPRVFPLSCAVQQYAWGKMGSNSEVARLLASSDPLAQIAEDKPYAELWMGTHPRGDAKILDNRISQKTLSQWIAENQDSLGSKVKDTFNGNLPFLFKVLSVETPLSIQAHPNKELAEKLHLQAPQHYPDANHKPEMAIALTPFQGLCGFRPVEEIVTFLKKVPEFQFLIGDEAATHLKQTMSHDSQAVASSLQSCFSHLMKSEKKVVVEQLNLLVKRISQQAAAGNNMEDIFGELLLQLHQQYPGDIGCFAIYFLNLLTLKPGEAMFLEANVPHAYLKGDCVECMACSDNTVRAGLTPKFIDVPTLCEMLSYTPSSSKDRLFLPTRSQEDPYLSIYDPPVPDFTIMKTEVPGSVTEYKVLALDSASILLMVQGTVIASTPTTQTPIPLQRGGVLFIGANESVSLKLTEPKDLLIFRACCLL
NCF1 inh – blocks human p47phox regulatory protein of NADPH oxidases; inhibition, % at 24.7 µM; 220,000 tested, 0.53% active; p47phox/p22phox peptide binding, fluorescence polarization, 2 h; AID 1274; P14598;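 active means inhibition above about 30%, limit read from the data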;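 further: 0% = p47phox with labelled peptide and 100% = labelled peptide alone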
Avidin fluor – avidin bead compound fluorescence profile. 220,000 tested, 0.38% active. fluorescence (KMESF) at 10 µM. Avidin beads, compound fluorescence 488/530 nm, flow cytometry; active compounds read high; in the data active means fluorescence above about 47
PMI act hi M6P – PMI (human) activation, high substrate | coupled PMI enzyme assay, resazurin fluorescence, 20 min; active compounds read high; 1 = untreated enzyme, 0 = substrate-free blank | 190,000 tested, 0.34% active | P34949 | AID 1216 | activation factor at 20 µM;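 active means activation factor of 2 or more at 20 µM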
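Material: human phosphomannose isomerase with PGI, G6PDH, diaphorase coupling enzymes. Quantity: 15 ng/mL PMI. Medium: HEPES pH 7.4 buffer with MgCl2 and Tween-20. Reagent: Near-saturating mannose-6-phosphate, 1.0 mM. Compound: 20 µM single dose. Times: enzyme reaction with compound 20 min at room temperature. Detection: resorufin fluorescence at Ex 544/Em 590 nm.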
GSH fluor – GSH bead compound fluorescence profile | GSH beads flow cytometry, compound fluorescence 488/530 nm; active compounds read high | AID 1776 | 190,000 tested, 0.25% active | fluorescence (KMESF) at 10 µM; in the data active means fluorescence above about 89;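 further: glutathione beads carrying GST-tagged Bcl family fusion proteins plus one bare bead set; values are compound well signal with DMSO vehicle wells as background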
* hit, by the source's call; x = not tested or not shown.

SMILES | Diaph act CS | PMI activator | NCF1 inh | Avidin fluor | PMI act hi M6P | GSH fluor
Cc1cc(=O)oc2cc(OC(C)C(=O)N3CCOCC3)ccc12 (centres undefined) | 1.1 | 1.2 | -71 | 13 | 1.2 | 7
O=C1CCCC(O)=C1N=Nc1ccc(C(=O)O)cc1 | x | x | 32* | 3 | x | x
COc1ccc(C(=O)Nc2cc(C(C)=O)c(C)oc2=O)cc1 | 0.9 | 1.6 | -20 | 9 | 1.6 | 15
CCCN1C(=O)/C(=C\C=C2/Sc3ccccc3N2CC)SC1=S | x | x | 77* | 11 | x | 10
O=C(COc1ccc(/C=N/NC(=O)c2cc3ccccc3o2)cc1Br)Nc1ccccc1 | 1.3 | 1.2 | 38* | 16 | 1.1 | 21
O=C1NC(=Nc2ccc(O)cc2)S/C1=C\C=C\c1ccco1 | x | x | -14 | 4 | x | x
Cc1ccc(C(C(=O)NC(C)(C)C)N(Cc2ccc3c(c2)OCO3)C(=O)c2ccc(CN3CCOCC3)o2)o1 (centres undefined) | 1 | 1 | -2 | 7 | 1 | 19
CCCN1CCc2c(sc(NC(=S)NC(=O)c3ccccc3)c2C#N)C1 | 1 | 1.6 | -16 | 8 | 2* | 20
CCOC(=O)c1cnc(SC)nc1N | 0.9 | 0.9 | 109* | 8 | 0.9 | 34
CC1CC(c2ccccc2)n2nc(NC(=O)CCc3ccccc3)nc2N1 (centres undefined) | 0.9 | 1 | -7 | 18 | 1 | 36
Cc1ccc2c(c1)C1CCCC3C1N2CC(=O)N3Cc1ccccc1 (centres undefined) | 0.8 | 0.8 | -20 | 6 | 0.9 | 38
CC(C)Cc1ccc(/C(=N/O)C(=O)O)s1 | 1.1 | 1.1 | 58* | 7 | 1.1 | 6
CC(=O)NC(Cc1c[nH]c2ccccc12)C(=O)OCC(=O)Nc1cc(C)on1 (centres undefined) | 1 | 1 | -16 | 227* | 1 | 15
CCNc1nc(NCC)nc(OCCOC(C)=O)n1 | 1.1 | 1.1 | -6 | 5 | 1.2 | 132*
COc1ccccc1CN1C[C@@H]2C[C@@H](C3=Cc4cc(Cl)ccc4OC3)N3CCC[C@@]23C1=O | 0.7 | 0.8 | -9 | 3 | 0.8 | 10
CC1COc2c(N3CCN(C)CC3)c(F)cc3c(=O)c(C(=O)O)cn1c23 (centres undefined) | x | x | -12 | x | x | x
CC(C)(C)c1ccc(C(=O)Nc2ccc(Oc3cccnc3)nc2)cc1 | x | x | 8 | 8 | x | x
CN(C)c1ccc(C(c2ccc(N(C)C)cc2)c2ccc([N+](=O)[O-])cc2)cc1 | x | x | 37* | 6 | x | x
COc1cccc(-c2noc(CCCC(=O)N3CCOCC3)n2)c1 | 0.9 | 1 | -13 | 14 | 1.1 | 23
COCCOC(=O)C1=C(C)NC2=C(C(=O)CCC2)C1c1cc2c(cc1Br)OCO2 (centres undefined) | 0.9 | 1 | -15 | 10 | 1 | 11
COc1ccccc1NS(=O)(=O)c1cccc(C(=O)N/N=C/c2ccc3c(c2)OCCO3)c1 | 0.7 | 0.9 | -1 | 1 | 0.9 | 3
CCCC(c1nnnn1Cc1cccs1)N1CCN(C2CCCC2)CC1 (centres undefined) | 1 | 1 | 1 | 117* | 1.2 | 19
Cc1nc2ccc(NC(=O)N(C)c3ccccc3)cc2s1 | 0.9 | 1 | -3 | 3 | 1 | 17
CCOC(=O)c1ccc(NC(=O)Nc2ccc(Cl)cn2)cc1 | 1.1 | 1.1 | 36* | 16 | 1 | 11
CN(C)S(=O)(=O)c1cccc(-n2sc3ccccc3c2=O)c1 | 0.8 | 0 | 93* | 4 | 0.2 | 9
SMILES | Diaph act CS | PMI activator | NCF1 inh | Avidin fluor | PMI act hi M6P | GSH fluor
Nc1ccc2c(c1)OC1(CCCCC1)O2 | 0.5 | 0.4 | 45* | 5 | 0.5 | 18
O=C1C=CN(C(=O)Oc2ccccc2)CC1 | 0.9 | 0.9 | -6 | 12 | 1 | 18
CC(Sc1nnc(Cc2cccs2)n1C1CCCCC1)C(=O)N1CCc2ccccc21 (centres undefined) | 1 | 0.8 | -14 | 48* | 0.9 | 17
CC(=O)N(c1ccccc1)c1ccc([N+](=O)[O-])cc1[N+](=O)[O-] | 0.9 | 1.1 | 7 | 13 | 0.9 | 12
O=C(O)C1C2C=CC(C2)C1C(=O)NCc1ccc2c(c1)OCO2 (centres undefined) | 1 | 1 | -3 | 34 | 1.1 | 15
c1ccc(CCc2nc3ccccc3[nH]2)cc1 | 0.9 | 1 | -18 | 11 | 1.1 | 11
CC(Oc1ccccc1)C(=O)N1CCN=C1SCc1cccc(F)c1 (centres undefined) | x | x | -11 | 14 | x | x
CCOc1ccccc1OCCCC(=O)N1CCN(S(=O)(=O)c2ccc(C)cc2)CC1 | 0.9 | 1 | -14 | 9 | 1 | 256*
CCN(Cc1ccccc1)C(c1ccncc1)c1nnnn1C(C)(C)C (centres undefined) | 0.9 | 0.9 | 3 | 49* | 1 | 27
CCN1CCCC(OC(=O)c2cc(-c3ccc(C)cc3)nc3ccccc23)C1 (centres undefined) | 1.1 | 1.3 | -37 | 8 | 1.2 | 15
O=C(O)CCNc1cc2ccccc2cc1C(=O)O | 0.4 | 0.4 | -2 | 6 | 0.3 | 255*
O=C(O)c1cc(NCc2ccc(F)cc2)ccc1N1CCOCC1 | 0.9 | 1 | -8 | 6 | 1 | 36
CCC(C)c1ccc(NC(=O)COC(=O)C2=COCCO2)cc1 (centres undefined) | 1 | 1.1 | -1 | 4 | 1 | 30
CCc1ccccc1N/N=C(/C)c1c(O)cc(C)oc1=O | 0.9 | 1.7 | -5 | 10 | 2.7* | 20
O=C(Nc1cccc(-c2cn3ccccc3n2)c1)c1cc2ccccc2oc1=O | 1.3 | 1 | 43* | 4 | 1.1 | 34
Fc1ccc(CSc2nncn2NCc2ccc3c(c2)OCO3)cc1 | 0.9 | 1 | 103* | 14 | 1 | 30
COc1cc(C2N(c3ccc(Cl)cc3)C(=O)C3CCCN32)cc(OC)c1OC (centres undefined) | 0.8 | 1 | -22 | 7 | 1 | 26
CC(=O)N1C(=O)C2(C(C#N)=C(N)Oc3n[nH]c(-c4ccccn4)c32)c2ccccc21 (centres undefined) | 0.8 | 0.8 | 151* | 12 | 0.9 | 78
CCC(C)N1CC(C(=O)O)CC1=O (centres undefined) | 0.8 | 0.9 | 47* | 16 | 1 | 16
COc1cc(/C=C2\SC(=S)N(Nc3ncc(C(F)(F)F)cc3Cl)C2=O)ccc1O | 0.7 | 0.9 | -176 | 38 | 0.8 | 26
O=C(C1CCN(S(=O)(=O)c2cccnc2)CC1)N1CCN(C2CCCC2)CC1 | 1 | 1 | -8 | 71* | 0.9 | 29
COc1ccc(Br)cc1CNCCSc1nnnn1C | 0.9 | 1.1 | -12 | 8 | 1 | 253*

High-throughput results (PubChem BioAssay)
